Results published in ChEMBL document CHEMBL3627719, “Discovery of bis-aryl urea derivatives as potent and selective Limk inhibitors: Exploring Limk1 activity and Limk1/ROCK2 selectivity through a combined computational study” (Bioorg Med Chem, 2015).

Key:
LIM domain kinase 1 = LIM domain kinase 1 (Homo sapiens, UniProt P53667); experiment: Inhibition of LIMK1 (unknown origin) using 1 uM cofilin as substrate
Outline: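 IC50 was determined in 10-dose mode using a 3-fold serial dilution series. Reactions contained ATP, cofilin as substrate, and Limk1 enzyme at 50 nM.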

[1] = target: Rho-associated protein kinase 2 (Homo sapiens, UniProt O75116); experiment: Inhibition of ROCK2 (unknown origin) after 4 hrs using 1 uM STK2 as substrate
Chain of Rho-associated protein kinase 2 (O75116 whole entry): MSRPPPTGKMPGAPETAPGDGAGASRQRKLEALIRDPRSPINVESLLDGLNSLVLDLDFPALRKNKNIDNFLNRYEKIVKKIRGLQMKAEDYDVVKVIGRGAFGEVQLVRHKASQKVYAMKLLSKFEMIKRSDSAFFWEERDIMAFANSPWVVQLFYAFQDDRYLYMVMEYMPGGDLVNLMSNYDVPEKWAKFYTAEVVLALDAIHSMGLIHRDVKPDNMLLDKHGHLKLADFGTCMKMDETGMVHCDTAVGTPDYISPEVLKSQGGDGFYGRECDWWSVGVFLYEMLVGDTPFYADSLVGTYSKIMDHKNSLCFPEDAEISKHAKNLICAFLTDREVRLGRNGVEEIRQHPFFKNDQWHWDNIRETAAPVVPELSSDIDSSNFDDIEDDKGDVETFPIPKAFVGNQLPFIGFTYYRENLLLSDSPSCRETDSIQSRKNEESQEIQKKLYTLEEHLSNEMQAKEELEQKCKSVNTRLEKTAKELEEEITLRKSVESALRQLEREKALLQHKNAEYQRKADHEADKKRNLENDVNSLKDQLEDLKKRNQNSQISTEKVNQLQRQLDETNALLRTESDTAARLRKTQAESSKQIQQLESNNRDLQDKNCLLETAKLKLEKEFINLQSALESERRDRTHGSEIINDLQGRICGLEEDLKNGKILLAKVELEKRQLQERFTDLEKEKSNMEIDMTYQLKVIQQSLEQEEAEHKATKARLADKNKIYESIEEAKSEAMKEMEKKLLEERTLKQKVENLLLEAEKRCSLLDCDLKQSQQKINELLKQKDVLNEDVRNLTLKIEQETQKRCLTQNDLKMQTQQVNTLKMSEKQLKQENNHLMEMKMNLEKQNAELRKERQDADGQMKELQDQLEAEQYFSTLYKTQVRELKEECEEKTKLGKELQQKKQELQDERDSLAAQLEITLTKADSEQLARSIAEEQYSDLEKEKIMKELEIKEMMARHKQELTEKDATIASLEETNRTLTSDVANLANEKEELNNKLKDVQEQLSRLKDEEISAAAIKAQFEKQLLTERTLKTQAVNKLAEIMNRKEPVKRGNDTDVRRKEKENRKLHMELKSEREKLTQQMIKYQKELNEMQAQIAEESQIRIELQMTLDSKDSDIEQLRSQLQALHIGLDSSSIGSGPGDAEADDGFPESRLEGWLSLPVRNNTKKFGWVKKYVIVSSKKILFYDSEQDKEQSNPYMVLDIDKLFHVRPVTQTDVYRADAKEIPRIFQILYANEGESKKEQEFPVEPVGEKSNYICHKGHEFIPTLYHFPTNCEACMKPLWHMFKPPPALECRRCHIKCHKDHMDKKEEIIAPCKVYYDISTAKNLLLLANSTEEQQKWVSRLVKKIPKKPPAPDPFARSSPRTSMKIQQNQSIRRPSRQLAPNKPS
Outline: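 HTRF kinase assay using STK2 substrate plus ATP in STK-buffer, with test compound pin-dispensed. Reaction ran 4 h at rt and was stopped with antibody and 62.5 nM streptavidin-XL in detection buffer. After a further 1 h at rt, plates were read in HTRF mode.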

Chain of LIM domain kinase 1 (P53667 whole entry, the tested form may be a part): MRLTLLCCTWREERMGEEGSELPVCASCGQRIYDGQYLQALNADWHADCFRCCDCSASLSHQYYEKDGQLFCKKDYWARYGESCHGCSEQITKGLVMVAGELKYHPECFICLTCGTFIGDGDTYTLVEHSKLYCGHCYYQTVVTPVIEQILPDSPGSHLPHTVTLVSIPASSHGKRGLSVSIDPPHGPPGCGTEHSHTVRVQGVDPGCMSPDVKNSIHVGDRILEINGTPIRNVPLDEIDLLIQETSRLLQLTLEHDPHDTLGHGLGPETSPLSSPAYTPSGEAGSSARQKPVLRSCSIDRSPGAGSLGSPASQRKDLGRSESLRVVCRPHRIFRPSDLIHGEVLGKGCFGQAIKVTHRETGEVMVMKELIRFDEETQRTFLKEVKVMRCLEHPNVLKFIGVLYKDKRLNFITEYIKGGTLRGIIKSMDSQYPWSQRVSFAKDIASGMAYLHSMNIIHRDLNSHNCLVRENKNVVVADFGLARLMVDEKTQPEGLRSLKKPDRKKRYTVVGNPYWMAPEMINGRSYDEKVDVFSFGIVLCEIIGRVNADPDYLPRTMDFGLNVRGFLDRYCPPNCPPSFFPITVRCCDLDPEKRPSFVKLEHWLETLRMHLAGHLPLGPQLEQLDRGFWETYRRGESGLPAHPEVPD

Row | Compound | IC50 (LIM domain kinase 1) | IC50 [1]
1 | Cc1cc(NC(=O)Nc2ccc(-c3ncnc4[nH]cc(C)c34)cc2F)ccn1 | 19 nM | 2010 nM
2 | Cc1c[nH]c2ncnc(-c3ccc(NC(=O)Nc4cncnc4)c(F)c3)c12 | 55 nM | 1020 nM
3 | Cc1c[nH]c2ncnc(-c3ccc(NC(=O)N(CCO)c4ccccc4)c(F)c3)c12 | 85 nM | 4510 nM

These reach a lower IC50 (LIM domain kinase 1). Values come first.

Row | IC50 (LIM domain kinase 1) | IC50 [1] | Compound
4 | 10 nM | > 20000 nM | COc1ccc(NC(=O)Nc2ccc(-c3ncnc4[nH]cc(C)c34)cc2F)cc1
5 | 11 nM | 2110 nM | Cc1ccc(NC(=O)Nc2ccc(-c3ncnc4[nH]cc(C)c34)cc2F)cn1
